# This excerpt belongs to a sample that is enriched for hits.
# PostGolgi yeast – growth inhibition of a yeast mutant, post-Golgi transport screen; post-Golgi transport phenotypic cell assay; inhibition, % at 10 µM; AID 739; 98,000 compounds, 0.9% hits;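 also: yeast cells grown in 1536-well plates; yeast grown about 18 h at 30C before absorbance read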
# PostGolgi ctrl – inhibits growth of the yeast control strain; inhibition, % at 10 µM; efflux-deficient yeast background strain, growth absorbance A615, 16 h; AID 738; 98,000 compounds, 5% hits
# BB579 growth dn – reduces growth of yeast BB579 in restrictive medium. S. cerevisiae BB579 growth, OD615, 48 h. inhibition, % at 10 µM. 140,000 compounds, 0.51% hits. AID 804;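 active = inhibition above a set limit, 3 SD over the mean compound inhibition, cut at about 44% in these data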
#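 System: DeaD yeast strain BB579; buffer or medium: CSMM-D dextrose restrictive medium; technique: OD at 615 nm; schedule: 4 h cell preincubation, 48 h compound exposure, 30 °C humidified; doses: single 10 µM dose; controls: amphotericin B 10 µg/mL, positive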
# Yeast lifespan up – extends the lifespan of yeast; S. cerevisiae growth with nicotinamide, OD615; deaD strain in restrictive glucose medium; inhibition of the nicotinamide effect, % at 10 µM; 130,000 compounds, 0.68% hits;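 active = inhibition above a set limit, placed 3 SD over the median of all compounds, cut at about 26% in these data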;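 also: 0% = nicotinamide-treated wells and 100% = cells grown without nicotinamide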
#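 System: DeaD-strain S. cerevisiae / Buffer or medium: CSMM-D, restrictive glucose (dextrose) synthetic minimal medium / Probe or stimulus: nicotinamide, 1.5 mM, co-present with compound / Compound: one concentration, 10 µM, DMSO 0.25% / Incubation: 48 h compound exposure at 30 °C, humidified / Technique: optical density (absorbance) at 615 nm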
# Numbers without * were called inactive; · = no result given. Rule as the data show it, unless noted: active = inhibition above about 30%; inactive = the rest.
SMILES,PostGolgi yeast,PostGolgi ctrl,BB579 growth dn,Yeast lifespan up
Cc1ccc2c(CSc3nnc4ccccn34)cc(=O)oc2c1C,·,·,10,1
COC(=O)C1=C(C)N=c2s/c(=C3\C(=O)Nc4ccccc43)c(=O)n2C1c1ccccc1 (configuration not stated),-1,39*,-18,-2
CCC1Sc2ccccc2N(CC(=O)NCCC2=CCCCC2)C1=O (configuration not stated),-1,37*,-55,24
Cc1ccc(N2C(=O)[C@@H]3Cc4ccccc4CN3C2=O)cc1,1,36*,-31,-3
COc1ccc(N2CCN(Cc3cc(=O)oc4ccc(C)cc34)CC2)cc1,-2,11,-13,-15
CCOc1ccccc1Nc1nc(N)nc(CSc2nccc(C)n2)n1,16,17,-7,-17
Cc1sc2nc(SCc3ccccc3)n(Cc3ccco3)c(=O)c2c1C,1,7,-42,-9
COc1ccc2nc3oc(C(=O)N4CCN(c5cccc(C(F)(F)F)c5)CC4)cc3cc2c1,-1,2,-36,0
Cc1ccc(S(=O)(=O)N2CCN(C(=O)CCC(=O)OCC(=O)Nc3cccc(C#N)c3)CC2)cc1,2,32*,26,-7
CCN(CC)CCNc1c2c(c(C#N)c3nc4ccccc4n13)CCCC2,22,46*,-101,-3
Cc1cc(C)n(CC(O)CN2c3ccccc3Sc3ccccc32)n1 (configuration not stated),0,43*,-50,11
Cc1cc(C(=O)NN=C2C3CC4CC(C3)CC2C4)c2ccccc2n1,5,7,-23,-5
CCN(Cc1ccccc1)C(c1ccncc1)c1nnnn1C(C)(C)C (configuration not stated),14,40*,-31,-3
Cn1c(SCC(=O)NC(C)(C)C)nnc1-c1cnccn1,-3,18,-36,-7
CCOC(=O)C1CCCN(c2c(NCCN(CC)c3ccccc3)c(=O)c2=O)C1 (configuration not stated),-2,-8,-51,-7
O=C(N/N=C/c1cn(-c2ccccc2)nc1-c1cccs1)c1ccccc1F,·,·,-18,-4
Cc1c(C(=O)N2CCN(S(C)(=O)=O)CC2)oc2ccccc12,-8,34*,-104,-9
O=S(=O)(c1ccc2c(c1)oc1ccccc12)N1CCOCC1,-11,3,6,9
CCOC(=O)/C(=C/c1ccc(OC(=O)c2ccccc2)cc1)C(C)=O,·,·,17,33*
COc1ccc(-c2csc(N(CCc3ccc(OC)c(OC)c3)C(=O)COc3ccccc3)n2)cc1,-20,5,-50,-17
Cc1sc2nc(SCC(=O)C(C)(C)C)n(Cc3ccco3)c(=O)c2c1C,2,39*,-49,-13
Cc1cc(N2CCOCC2)nc(SCc2ccc(Cl)cc2Cl)n1,0,42*,-11,-16
COc1cc(CNC2CCCC2)cc(Cl)c1OCc1ccccc1F,5,30,-42,-7
Cc1ccc(C)c(S(=O)(=O)NC(C)C(=O)Nc2ccc(-c3nc4ccccc4s3)cc2)c1 (configuration not stated),-4,33*,-19,-7
Cn1c(C(=O)N2CCCC2)cc2c(=O)n(C)c3ccccc3c21,7,-4,-25,-6
SMILES,PostGolgi yeast,PostGolgi ctrl,BB579 growth dn,Yeast lifespan up
O=C(Cc1c[nH]c2ccccc12)NCc1ccc2c(c1)OCO2,8,1,-31,-10
O=C(CC1S/C(=N/N=C/c2cccs2)NC1=O)Nc1ccc(Cl)c(Cl)c1 (configuration not stated),·,·,-41,-5
Cc1ccc(Cl)cc1N1CCN(S(=O)(=O)c2ccc3c(c2)oc(=O)n3C)CC1,-3,37*,-14,-2
CC1Cc2ccccc2N1C(=O)CSc1nc(-c2ccco2)cc(C(F)(F)F)n1 (configuration not stated),18,-1,-68,-2
O=C1c2ccccc2C(Nc2ccc3c(c2)OCCO3)N1c1ccc(Cl)cn1 (configuration not stated),1,35*,-36,3
Cc1cccc(OCCCN2CCCCCC2)c1,2,7,-25,-14
c1ccc2c(c1)ncn2CCCOc1ccc2c(c1)CCC2,-1,34*,-90,-13
c1cncc(CNc2cccc(-c3nc4ccccc4[nH]3)c2)c1,·,·,-22,7
Cc1cc(C(=O)CSc2nnc(Cc3ccccc3)o2)c(C)n1Cc1ccc2c(c1)OCO2,-4,15,-68,-2
O=C(CSc1nc(Cc2ccccc2)nc2ccccc12)Nc1nc2c(s1)CCCC2,13,40*,-41,1
C=CC[n+]1c(-c2ccc(OCC)cc2)csc1NNC(=O)Nc1ccccc1,-10,18,-53,-8
COc1ccc(-c2c(C)nn(-c3ccccc3)c2N)cc1,1,38*,-30,-10
O=C(Cc1cccs1)NCCn1ccc2ccccc21,-6,36*,-14,-10
Cc1nn(-c2ccccc2)c(=S)c2ccccc12,·,·,2,-4
Cc1cc(OCC(=O)NCc2nc(-c3ccccc3)no2)c(C)cc1Br,1,33*,-20,-6
Cc1sc2ncnc(SCC(=O)N3CCN(C(=O)c4ccco4)CC3)c2c1C,1,13,-24,1
CC(C)NC(=O)CN(C(=O)CCC(=O)Nc1ccccn1)c1ccc(F)c(Cl)c1,2,3,-10,-8
CC(=O)Oc1c(C(=O)c2nnc(C)o2)c(=O)n(C)c2ccccc12,·,·,19,54*
CCOCCCNC(=O)Cc1c(C(=O)O)[nH]c2ccc(Cl)cc12,9,8,-23,-1
Oc1ccc(N=Nc2cccc(Cl)c2)cc1C=Nc1ccc(N2CCOCC2)cc1,·,·,79*,-7
CCOC(=O)C1CCCN(S(=O)(=O)c2ccc(OC)cc2)C1 (configuration not stated),9,13,-70,13
Cc1nn(C)cc1C1C2=C(CC(C)(C)CC2=O)OC2=C1C(=O)CC(C)(C)C2,-2,-15,-3,-8
Cc1ccccc1OCC(=O)NNC(=S)NC(=O)c1ccco1,38*,53*,-54,-13
CCc1ccc(OCc2nnc(SCC(=O)N3CCN(c4ccccc4)CC3)o2)cc1,·,·,-35,·
COc1ccc(-c2cn3cc(Cl)ccc3n2)cc1OC,6,8,-54,-29
CCOC(=O)C1=C(C)NC(SCC(=O)OC)=C(C#N)C1c1ccc(C(=O)OC)cc1 (configuration not stated),16,14,-3,5
CCOC(=O)c1[nH]c2ccc(OCC)cc2c1NC(=O)CN1CCC2(CC1)OCCO2,6,5,-65,57*
CCOC(=O)c1c(-c2ccccc2)nc2ccccn12,5,12,29,-15
CCCCC(=O)NC(Nc1nc(C2CC2)cs1)(C(=O)OCC)C(F)(F)F (configuration not stated),-1,36*,-39,-16
Cc1noc(C)c1COC(=O)c1ccc2c(c1)OCO2,-6,43*,-28,-18

# High-throughput results as filed in PubChem BioAssay.
